From ChEMBL document CHEMBL3763156, “Imidazole-based pinanamine derivatives: Discovery of dual inhibitors of the wild-type and drug-resistant mutant of the influenza A virus” (Eur J Med Chem, 2016)

Columns and labels:
[1] = test system: Influenza A virus; test: Antiviral activity against amantadine-resistant Influenza A virus A/WSN/33(H1N1) expressing M2 S31N mutant ion channel infected in MDCK cells assessed as protection against virus induced cytopathic effect after 48 hrs by microscopic analysis; type: functional, organism-based, A/WSN/1933(H1N1)
Method in brief: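 MDCK cells were grown 24 h to a confluent monolayer and rinsed twice. They were infected with 100 TCID50 virus for 2 h at 37 °C in 5% CO2, and the inoculum was removed. Serial two-fold compound dilutions in DMEM with 1.5 µg/mL trypsin were added for 48 h at 34 °C in 5% CO2. CPE percentage was scored microscopically. IC50 came from non-linear regression, as the mean of 2–3 determinations.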

[2] = test system: Influenza A virus; test: Antiviral activity against amantadine-resistant Influenza A virus A/WSN/33(H1N1) expressing M2 S31N mutant ion channel infected in MDCK cells assessed as cell viability after 48 hrs by MTT assay; type: functional, organism-based, A/WSN/1933(H1N1)
Method in brief: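 Infected MDCK cells were given compound for 48 h, and the CPE-based result was confirmed by MTT viability. MTT was added from a 5 mg/mL stock for 4 h at 37 °C, stopped with DMSO, and read as absorbance at 490 nm. The 50% effective concentration was calculated by the Reed–Muench method, as the mean of 2–3 determinations.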

[3] = test system: Matrix protein 2 (Influenza A virus (A/Udorn/307/1972(H3N2))), P0DOF8 [S31N]; test: Inhibition of Influenza A virus M2 S31N mutant ion channel expressed in 293Trex cells at 100 uM after 2 mins by patch clamp assay; type: cell-based
[4] = test system: Matrix protein 2 (Influenza A virus (A/Udorn/307/1972(H3N2))), P0DOF8 [S31N]; test: Inhibition of Influenza A virus M2 S31N mutant ion channel expressed in Xenopus oocytes at 100 uM after 2 mins by two-electrode voltage clamp assay; type: cell-based
Method in brief: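 A/M2 channel (S31N for line 7, wild type for line 9) was expressed in Xenopus oocytes and recorded by two-electrode voltage clamp. Compound was applied at 100 µM, and the percentage inhibition of channel current was taken after 2 min. Values are mean ± SD.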

C[C@@H]1[C@H]2C[C@@H](C[C@H]1NCc1cnc(C(C)(C)C)[nH]1)C2(C)C
IC50 ([1]; read-out: IC50): 9.7 µM | IC50 [2]: 11.6 µM

Cc1ncc(CN[C@@H]2C[C@@H]3C[C@H]([C@H]2C)C3(C)C)[nH]1
IC50 [1]: Not Active

C[C@@H]1[C@H]2C[C@@H](C[C@H]1NCc1cnc(C3CC3)[nH]1)C2(C)C
IC50 ([1]; read-out: IC50): 29.4 µM

CCCCc1ncc(CN[C@@H]2C[C@@H]3C[C@H]([C@H]2C)C3(C)C)[nH]1
IC50 [1]: Not Active

C[C@@H]1[C@H]2C[C@@H](C[C@H]1NCc1[nH]cnc1C1CC1)C2(C)C
IC50 [1]: Not Active

C[C@@H]1[C@H]2C[C@@H](C[C@H]1NCc1[nH]cnc1-c1ccccc1)C2(C)C
IC50 [1]: Not Active

C[C@@H]1[C@H]2C[C@@H](C[C@H]1NCc1cnc(C3CCCCC3)[nH]1)C2(C)C
IC50 [1]: Not Active

CCCc1nc(-c2ccccc2)[nH]c1CN[C@@H]1C[C@@H]2C[C@H]([C@H]1C)C2(C)C
IC50 ([1]; read-out: IC50): 12.3 µM | IC50 [2]: 16.1 µM

C[C@@H]1[C@H]2C[C@@H](C[C@H]1NCc1cnc(C3CCCC3)[nH]1)C2(C)C
IC50 [1]: Not Active

Cc1nc[nH]c1CN[C@@H]1C[C@@H]2C[C@H]([C@H]1C)C2(C)C
IC50 ([1]; read-out: IC50): 95.5 µM | inhibition [3]: 27%

CCCc1nc(C2CC2)[nH]c1CN[C@@H]1C[C@@H]2C[C@H]([C@H]1C)C2(C)C
IC50 ([1]; read-out: IC50): 7.3 µM | IC50 [2]: 9.7 µM

Cc1nc(C(C)C)[nH]c1CN[C@@H]1C[C@@H]2C[C@H]([C@H]1C)C2(C)C
IC50 [1]: Not Active

CC(C)Cc1ncc(CN[C@@H]2C[C@@H]3C[C@H]([C@H]2C)C3(C)C)[nH]1
IC50 ([1]; read-out: IC50): 8.9 µM | IC50 [2]: 18.6 µM

NC12CC3CC(CC(C3)C1)C2 [AMANTADINE]
IC50 ([1]; read-out: IC50): 337 µM | inhibition [4]: 24.3%

C[C@@H]1[C@H]2C[C@@H](C[C@H]1NCc1[nH]cnc1C(C)(C)C)C2(C)C
IC50 [1]: Not Active

CCc1nc(C)c(CN[C@@H]2C[C@@H]3C[C@H]([C@H]2C)C3(C)C)[nH]1
IC50 [1]: Not Active | inhibition [4]: 1.73%

Cc1nc(C2CC2)[nH]c1CN[C@@H]1C[C@@H]2C[C@H]([C@H]1C)C2(C)C
IC50 ([1]; read-out: IC50): 9.4 µM | IC50 [2]: 21.4 µM

CC(C)c1ncc(CN[C@@H]2C[C@@H]3C[C@H]([C@H]2C)C3(C)C)[nH]1
IC50 [1]: Not Active

CCCc1nc(C(C)C)[nH]c1CN[C@@H]1C[C@@H]2C[C@H]([C@H]1C)C2(C)C
IC50 ([1]; read-out: IC50): 8.8 µM | IC50 [2]: 11.3 µM

CCc1nc[nH]c1CN[C@@H]1C[C@@H]2C[C@H]([C@H]1C)C2(C)C
IC50 [1]: Not Active

CCCc1nc[nH]c1CN[C@@H]1C[C@@H]2C[C@H]([C@H]1C)C2(C)C
IC50 ([1]; read-out: IC50): 3.4 µM | IC50 [2]: 7.3 µM | inhibition [4]: 3.47%

C[C@@H]1[C@H]2C[C@@H](C[C@H]1NCc1cnc(-c3ccccc3)[nH]1)C2(C)C
IC50 ([1]; read-out: IC50): 9 µM | IC50 [2]: 11 µM

C[C@@H]1[C@H]2C[C@@H](C[C@H]1NCc1cncn1C)C2(C)C
IC50 [1]: Not Active

CCc1ncc(CN[C@@H]2C[C@@H]3C[C@H]([C@H]2C)C3(C)C)[nH]1
IC50 ([1]; read-out: IC50): 9.5 µM

C[C@@H]1[C@H]2C[C@@H](C[C@H]1NCc1cnc(-c3cccs3)[nH]1)C2(C)C
IC50 [1]: Not Active
